Results of several laboratories.
Compare with care: the assays were run in different laboratories.
Target: RAC-beta serine/threonine-protein kinase (AKT2, Homo sapiens, UniProt P31751)

With `C=CC(=O)N1CCC([C@@H]2CCNc3c(C(N)=O)c(-c4ccc(Oc5ccccc5)cc4)nn32)CC1` the inhibition was 1% (enzyme activity, inhibitor; 1 µM).
For `COc1ccc2oc(-c3ccc4nc(N)oc4c3)c/c(=N\c3ccccc3NC(=O)CCN)c2c1`, the remaining binding was 93% (binding; 1 µM).
`C#Cc1cnc(Nc2ccnc(CO)c2)nc1Nc1ccccc1S(C)(=O)=NC#N` (stereo not shown) gave a remaining signal of 100% (cell-free assay; 1 µM).
`CCCCC(=O)Nc1ccc(-c2ccc3ncn(CCC)c(=O)c3c2)cn1` has a remaining binding of 100% (binding, competition with immobilised ligand; 0.5 µM).
With `CC#CC(=O)N1CCC[C@H]1c1nc(-c2ccc(C(=O)Nc3ccccn3)cc2)c2c(N)nccn12` the inhibition was 0% (enzyme activity, inhibitor; 1 µM).
`Cc1cc(-c2ccnc3[nH]cc(F)c23)cc(F)c1[C@@]1(O)[C@H](C)CN(C2CCS(=O)(=O)CC2)C[C@@H]1C` has a remaining activity of 93% (enzyme activity, inhibitor; 15 nM).
The remaining signal of `C[C@H]1CC[C@H](n2c3cnccc3c3cnc(Nc4ccc5c(n4)CCN(C(=O)CO)C5)nc32)CC1` is reported as 100% (cell-free assay; 1 µM).
The remaining binding of `N#Cc1ccc(NC(=O)Nc2ccccc2)cc1` is reported as 92% (cell-free assay, competition with immobilised ligand; 25 µM).
`CN1CCN(C(=O)c2ccc(NC(=O)Nc3ccc(N(C)c4ccnc(Nc5ccc(CS(C)(=O)=O)cc5)n4)cc3)cc2)CC1` has a remaining binding of 100% (binding; 1 µM).
The remaining binding of `C1=C/COCc2cc(ccc2OCCN2CCCC2)Nc2nccc(n2)-c2cccc(c2)COC/1` is reported as 100% (binding; 0.1 µM).
